Experiments:
[1] = target: T1, UDP-glucuronosyltransferase 1A3 (Homo sapiens, UniProt P35503); experiment: Substrate inhibition of human UGT1A3-mediated T-5224 acyl O-glucuronide formation after 10 to 60 mins in presence of UDP-glucuronic acid by HPLC method; type: ADME
T1 sequence (P35503 whole entry): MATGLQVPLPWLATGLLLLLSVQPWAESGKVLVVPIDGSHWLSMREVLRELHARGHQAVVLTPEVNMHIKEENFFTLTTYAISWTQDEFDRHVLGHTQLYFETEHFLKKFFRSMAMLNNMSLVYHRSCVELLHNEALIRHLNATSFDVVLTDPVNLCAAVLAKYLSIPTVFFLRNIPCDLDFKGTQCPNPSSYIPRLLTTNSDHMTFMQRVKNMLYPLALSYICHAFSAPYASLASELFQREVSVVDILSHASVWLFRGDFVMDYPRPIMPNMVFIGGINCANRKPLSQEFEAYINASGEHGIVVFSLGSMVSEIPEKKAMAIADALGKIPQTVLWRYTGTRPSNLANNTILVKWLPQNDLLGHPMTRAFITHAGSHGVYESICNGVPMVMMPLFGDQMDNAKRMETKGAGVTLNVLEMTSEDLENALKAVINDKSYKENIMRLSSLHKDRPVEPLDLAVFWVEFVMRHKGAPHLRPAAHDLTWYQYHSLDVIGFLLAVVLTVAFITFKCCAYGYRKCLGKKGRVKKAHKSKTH
In short: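 Recombinant human UGT1A1, UGT1A3 or UGT1A8 from baculovirus-infected insect cells (0.1 mg protein/mL) in 50 mM Tris-HCl pH 7.5, 8 mM MgCl2, alamethicin, 2% DMSO. T-5224 at 1–50 μM with 2 mM UDPGA for 60 min at 37°C. HPLC with UV at 290 nm. Triplicates fitted to a substrate-inhibition model. kcat uses UGT content quantified by immunoblot against recombinant UGT1A1/UGT2B4 standards.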

[2] = Drug metabolism in human intestinal microsomes assessed as T-5224 hydroxyl O-glucuronide formation after 10 to 60 mins by HPLC method; type: ADME, Intestine, Microsome
In short: (§1)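 Pooled liver microsomes (0.5 mg/mL) were incubated 10 min. Pooled intestinal microsomes (0.25 mg/mL) ran 10 min at T-5224 10–50 μM and 20 min at 1–5 μM. Buffer was 50 mM Tris-HCl pH 7.5 with 8 mM MgCl2, alamethicin and 2 mM UDPGA, at 37°C, in triplicate. Glucuronides G2/G3 were read by HPLC at 290 nm and fitted for Vmax/Km.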

Cytochrome P450 3A4 = Cytochrome P450 3A4 (Homo sapiens, UniProt P08684); experiment: Drug metabolism assessed as human CYP3A4-mediated metabolite formation at 2 uM after 30 mins by HPLC method; type: ADME; details: recombinant enzyme, 0.5 h
In short: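 Each recombinant human P450 was used at 50 pmol/mL with an NADPH-generating system and 2 μM 14C-T-5224 (0.5% DMSO final). Buffer was 100 mM Tris-HCl pH 7.5, except 100 mM potassium phosphate pH 7.4 for CYP2A6 and CYP2C9*1. Incubation ran 30 min at 37°C and was stopped with acetonitrile/methanol. Radioactive metabolite peaks were detected by C18 HPLC.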

Liver microsome [3] = experiment: Drug metabolism in pooled human liver microsomes assessed as T-5224 acyl O-glucuronide formation at 10 uM after 10 mins by HPLC method; type: ADME
In short: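 T-5224 at 10 μM incubated for 10 min at 37°C with UDPGA (2 mM) in pooled liver (0.5 mg protein/mL) or intestinal (0.25 mg protein/mL) microsomes. Buffer was 50 mM Tris-HCl pH 7.5 with 8 mM MgCl2 and alamethicin, after 5 min preincubation. Stopped with acetonitrile; glucuronides quantified by HPLC at 290 nm.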

Liver microsome [4] = experiment: Substrate inhibition of T-5224 acyl O-glucuronide formation in human liver microsomes after 10 to 60 mins by HPLC method
In short: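 Pooled liver (0.5 mg protein/mL) or intestinal (0.25 mg protein/mL) microsomes in 50 mM Tris-HCl pH 7.5, 8 mM MgCl2, alamethicin, 2% DMSO. T-5224 at 1–50 μM, 5 min preincubation at 37°C, started with 2 mM UDPGA. Incubated 10 min, or 20 min for intestinal microsomes at 1–5 μM. Acetonitrile stop, glucuronides by HPLC at 290 nm. Triplicates fitted to a substrate-inhibition model.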

Liver microsome [5] = experiment: Drug metabolism in human liver microsomes assessed as T-5224 hydroxyl O-glucuronide formation at 10 uM after 10 mins in presence of beta-estradiol by HPLC method; type: ADME
In short: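 Pooled liver microsomes (0.5 mg protein/mL) with 10 μM T-5224, 2 mM UDPGA and β-estradiol at 0–500 μM, 2% DMSO, in 50 mM Tris-HCl pH 7.5, 8 mM MgCl2 and alamethicin. Incubated 10 min at 37°C, stopped with acetonitrile. Glucuronides measured by HPLC at 290 nm; mean ± SD, n = 3.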

Liver microsome [6] = experiment: Drug metabolism in human liver microsomes assessed as T-5224 acyl O-glucuronide formation per mg protein after 10 to 60 mins by HPLC method; type: ADME; in short: as §1
[7] = target: T2, UDP-glucuronosyltransferase 1A1 (Homo sapiens, UniProt P22309); experiment: Drug metabolism assessed as Vmax/Km ratio for human UGT1A1-mediated T-5224 acyl O-glucuronide formation per mg protein after 10 to 60 mins in presence of UDP-glucuronic acid by HPLC method; type: ADME; details: recombinant enzyme
T2 sequence (P22309 whole entry): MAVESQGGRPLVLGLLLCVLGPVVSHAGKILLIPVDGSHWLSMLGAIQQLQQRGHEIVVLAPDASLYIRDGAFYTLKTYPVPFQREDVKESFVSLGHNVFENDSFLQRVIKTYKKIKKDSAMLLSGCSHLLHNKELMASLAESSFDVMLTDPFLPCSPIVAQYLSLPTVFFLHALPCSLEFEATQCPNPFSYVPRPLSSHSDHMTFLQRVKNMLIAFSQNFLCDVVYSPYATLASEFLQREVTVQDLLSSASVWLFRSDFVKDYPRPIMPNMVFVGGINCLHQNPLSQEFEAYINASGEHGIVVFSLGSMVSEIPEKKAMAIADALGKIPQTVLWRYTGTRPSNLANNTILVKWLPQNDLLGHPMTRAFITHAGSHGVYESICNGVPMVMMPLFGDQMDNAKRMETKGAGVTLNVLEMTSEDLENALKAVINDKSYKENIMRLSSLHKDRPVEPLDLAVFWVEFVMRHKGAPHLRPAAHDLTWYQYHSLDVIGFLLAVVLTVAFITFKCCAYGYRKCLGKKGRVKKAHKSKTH
In short: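 Kinetics used recombinant UGT1A1, 1A3 or 1A8 (0.1 mg protein/mL) with T-5224 at 1–50 μM, 2 mM UDPGA and 60 min at 37°C, in triplicate. G2/G3 were measured by HPLC at 290 nm and fitted to a substrate-inhibition model (Vmax, Km, Ksi). UGT content was quantified by immunoblot, and kcat = Vmax/E0 was derived from it.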

Sequence of Cytochrome P450 3A4 (P08684 whole entry): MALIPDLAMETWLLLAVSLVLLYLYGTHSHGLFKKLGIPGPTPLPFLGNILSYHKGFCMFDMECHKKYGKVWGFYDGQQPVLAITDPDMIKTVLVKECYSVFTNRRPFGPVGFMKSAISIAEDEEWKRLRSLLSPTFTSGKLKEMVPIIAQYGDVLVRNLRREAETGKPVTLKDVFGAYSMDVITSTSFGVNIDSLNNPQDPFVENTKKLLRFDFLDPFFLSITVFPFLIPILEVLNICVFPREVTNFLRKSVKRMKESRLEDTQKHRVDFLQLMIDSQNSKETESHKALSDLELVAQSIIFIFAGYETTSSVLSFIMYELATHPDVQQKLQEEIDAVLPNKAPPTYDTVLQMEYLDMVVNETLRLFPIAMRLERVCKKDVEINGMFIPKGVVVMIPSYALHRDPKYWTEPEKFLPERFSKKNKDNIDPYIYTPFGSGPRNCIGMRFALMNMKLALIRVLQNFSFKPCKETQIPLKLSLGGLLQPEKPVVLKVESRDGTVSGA

- Ki [1]: 13.5 µM
- Km [2]: 3.06 µM
- Drug metabolism (Cytochrome P450 3A4): metabolite_not_detected
- Drug metabolism (Liver microsome [3]): metabolite_detected
- Ki (Liver microsome [4]): 13.2 µM
- Drug metabolism (Liver microsome [5]): metabolite_detected
- Vmax (Liver microsome [6]): 217 pmol/min
- Vmax/Km [7]: 83.9 µL/min
SMILES: O=C(O)CCc1cc(C(=O)c2ccc(OC3CCCC3)cc2O)ccc1OCc1ccc2c(O)noc2c1

Reference: ChEMBL document CHEMBL3526015, “Metabolism of the c-Fos/activator protein-1 inhibitor T-5224 by multiple human UDP-glucuronosyltransferase isoforms” (Drug Metab Dispos, 2011)
